This passage reports IC50 results from ChEMBL document CHEMBL2150868, “Bi-, tri-, and polycyclic acylphloroglucinols from Hypericum empetrifolium” (J Nat Prod, 2012).

One test is described as follows: Antiangiogenic activity in SV-40T transfected human HMEC1 cells assessed as inhibition of cell proliferation after 72 hrs by crystal violet staining. It counts as functional, cell-based. The conditions noted are these: HMEC-1, 72 h. The gist of the method:
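SV-40T-transfected human microvascular endothelial HMEC-1 cells kept at 37 °C, 5% CO2, humidified. Seeded 1.5 × 10^3 cells/well in endothelial growth medium with 10% FCS, allowed 24 h adhesion (crystal-violet baseline plate). Exposed to 0.1−30 or 0.2−60 μM compound (DMSO; 0.1% DMSO control) for 72 h. Crystal violet stain, A540. IC50 ± SD from three independent experiments, hexaplicates.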
`CCC(C)C(=O)c1c(O)cc2c(c1O)CCC(C)(CCC=C(C)C)O2` (centres undefined): the IC50 (in general, the point on the concentration scale where inhibition reaches its midpoint) was found to be 21.1 µM. Turning to `CCC(C)C(=O)c1c(O)cc(O)c2c1OC(C)(CCC=C(C)C)CC2` (centres undefined), the IC50 amounted to 13.3 µM. Consider `CC(C)=CCCC1(C)CCc2c(O)cc(O)c(C(=O)C(C)C)c2O1` (centres undefined), for which the IC50 was found to be 16.5 µM. Take `CC(C)=CCCC1(C)CCc2c(cc(O)c(C(=O)C(C)C)c2O)O1` (centres undefined): the IC50 amounted to 29.6 µM. Same read-out and setting: then `CC(C)C(=O)c1c(O)cc(O)c2c1O[C@]1(C)CCCC(C)(C)[C@H]1C2` (relative stereo) [EMPETRIFERDINAN A], with 24.4 µM.

`CCC(C)C(=O)c1c(O)cc(O)c2c1O[C@]1(C)CCCC(C)(C)[C@H]1C2` (relative stereo) [EMPETRIFERDINAN B]: the IC50 turned out to be 16.6 µM. The same measure, in the same setting: then `CCC(C)C(=O)c1c(O)cc(O)c2c1O[C@]1(C)CC[C@@H](O)C(C)(C)[C@H]1C2` (relative stereo) [EMPETRIFERDINOL], with 29.2 µM. Same read-out and setting: the same measure for `CC(C)=CCC[C@@]1(C)Oc2c(c(O)cc(O)c2C(=O)C(C)C)C[C@@H]1O` (relative stereo) [EMPETRIKARINOL A]: 23.4 µM.

Take `CCC(C)C(=O)c1c(O)cc(O)c2c1O[C@](C)(CCC=C(C)C)[C@@H](O)C2` (relative stereo) [EMPETRIKARINOL B]: the IC50 was determined as 18.4 µM. In the case of `CCC(C)C(=O)c1c(O)cc2c3c1OC(C)(C)C1CCC(C)(CC31)O2` (centres undefined) [EMPETRIFRANZINAN C], the IC50 was 9.2 µM.

Consider `CC(C)=CCCC1(C)C=Cc2c(O)cc(O)c(C(=O)C(C)C)c2O1` (centres undefined) [EMPETRIKARINEN A], for which the IC50 was determined as 24.4 µM. The same measure, in the same setting: then `CCC(C)C(=O)c1c(O)cc(O)c2c1OC(C)(CCC=C(C)C)C=C2` (centres undefined) [EMPETRIKARINEN B], with 15 µM.

With `COc1cc(O)c(CC=C(C)C)c(O)c1C(=O)/C=C/c1ccc(O)cc1` [XANTHOHUMOL], the IC50 turned out to be 11.4 µM.

The nature of a further test: Antiangiogenic activity in bovine endothelial cells assessed as inhibition of cell proliferation. It counts as functional, cell-based. The conditions noted are these: Bos taurus.
For the compound `CC(C)=CCC[C@]1(C)[C@@H](CC=C(C)C)C[C@]2(CC=C(C)C)C(=O)C(CC=C(C)C)=C(O)[C@@]1(C(=O)C(C)C)C2=O`, the IC50 came to 2.1 µM.
